In ChEMBL document CHEMBL3046935, “Bioassay-directed isolation and identification of phytotoxic and fungitoxic acetylenes from Conyza canadensis” (J Agric Food Chem, 2012):
Calls of active or inactive are those of the source. The rule behind the calls is not given here.

Key:
Lactuca sativa = experiment: Phytotoxicity against […] dicot Lactuca sativa (lettuce) seeds assessed as inhibition of germination of seeds at 1 mg/mL after 7 days; assay type: organism-based; conditions: in vivo, 168 h
Outline: (§1)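 Seeds (5 mg lettuce or 10 mg bentgrass) were placed on filter paper in 24-well plates with 250 μL of test solution per well (acetone 3% final). Solvent-only wells served as controls. Plates were sealed and kept at 26 °C under continuous light for 7 days. Germination was rated visually on a 0−5 scale against untreated controls (0 = no effect, 5 = no growth/germination), with experiments in duplicate.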

Agrostis stolonifera = experiment: Phytotoxicity against Agrostis stolonifera seeds assessed as inhibition of germination of seeds at 1 mg/mL after 7 days; assay type: organism-based; conditions: in vivo, 168 h; outline: as §1
Colletotrichum fragariae [1] = experiment: Antifungal activity against Colletotrichum fragariae assessed as growth inhibition at 10 ug/spot by […]; assay type: functional
Colletotrichum fragariae [2] = experiment: Antifungal activity against Colletotrichum fragariae assessed as growth inhibition at 0.3 to 30 uM by Ninety-Six Well microbioassay; assay type: functional, organism-based
Outline: (§2)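 Fungi (the Colletotrichum isolates came from strawberry anthracnose lesions) were grown on PDA at 24 ± 2 °C under a 12 h photoperiod. They were tested in 96-well microtiter dose-response format at final concentrations of 0.3, 3.0 and 30.0 μM, in duplicate. Growth was read as absorbance at 620 nm at 0, 24, 48 and 72 h, with solvent controls.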

[3] = tested on: Colletotrichum gloeosporioides; experiment: Antifungal activity against Colletotrichum gloeosporioides assessed as growth inhibition at 0.3 to 30 uM by Ninety-Six Well microbioassay; assay type: functional, organism-based; outline: as §2
Colletotrichum acutatum [4] = experiment: Antifungal activity against Colletotrichum acutatum assessed as growth inhibition at 0.3 to 30 uM by Ninety-Six Well microbioassay; assay type: functional, organism-based; outline: as §2
Colletotrichum acutatum [5] = experiment: Antifungal activity against Colletotrichum acutatum assessed as growth inhibition at 10 ug/spot by […]; assay type: functional
Lemna aequinoctialis = experiment: Inhibition of growth of Lemna paucicostata
[6] = tested on: Colletotrichum gloeosporioides; experiment: Antifungal activity against Colletotrichum gloeosporioides assessed as growth inhibition at 10 ug/spot by […]; assay type: functional

`C/C=C\C#CC#C/C=C\C(=O)OC` [(2Z,8Z)-MATRICARIA ACID METHYL ESTER] was tested, and the Activity (Lactuca sativa) was “Toxic” and the Activity (Agrostis stolonifera) was “Toxic”.

With `CCCC#C/C=C1/C=CC(=O)O1` [(4Z)-LACHNOPHYLLUM LACTONE] the “diameter of the inhibition zone (DIZ)” value (Colletotrichum fragariae [1]) was 0.3 mm, the Activity (Colletotrichum fragariae [2]) was “Active” and the Activity [3] was “Active”. For the same compound, the Activity (Lactuca sativa) was “Toxic”, the Activity (Agrostis stolonifera) was “Toxic” and the Activity (Colletotrichum acutatum [4]) was “Active”. The “diameter of the inhibition zone (DIZ)” value (Colletotrichum acutatum [5]) was 0.75 mm, the IC50 (Lemna aequinoctialis) was 104 µM and the “diameter of the inhibition zone (DIZ)” value [6] was 0.58 mm.

For `C/C=C\C#C/C=C1/C=CC(=O)O1` [(4Z,8Z)-MATRICARIA LACTONE], the “diameter of the inhibition zone (DIZ)” value (Colletotrichum fragariae [1]) was 2.65 mm, the Activity (Colletotrichum fragariae [2]) was “Active” and the Activity [3] was “Active”. The Activity (Lactuca sativa) was “Toxic”, the Activity (Agrostis stolonifera) was “Toxic” and the Activity (Colletotrichum acutatum [4]) was “Active”. For the same compound, the “diameter of the inhibition zone (DIZ)” value (Colletotrichum acutatum [5]) was 0.7 mm, the IC50 (Lemna aequinoctialis) was 220 µM and the “diameter of the inhibition zone (DIZ)” value [6] was 0.98 mm.
